A selection: hits, their analogues and other compounds. The true share with any hit is near 0.73%.
DDE Tn7 FP inh – disrupts Tn7 cyclic peptide binding to fibrin D-Dimer-E complex; P02675; FP displacement of FITC-Tn7 peptide from fibrin DD(E); 0% = median of compound wells per plate; inhibition, % at 8.3 µM; actives 0.13% (n = 370,000); AID 720508;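 active = inhibition above the mean of compounds falling within the control limits plus 3 SD of them, cut at about 14% in these data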
Target sequence (P02675 whole entry, looked up): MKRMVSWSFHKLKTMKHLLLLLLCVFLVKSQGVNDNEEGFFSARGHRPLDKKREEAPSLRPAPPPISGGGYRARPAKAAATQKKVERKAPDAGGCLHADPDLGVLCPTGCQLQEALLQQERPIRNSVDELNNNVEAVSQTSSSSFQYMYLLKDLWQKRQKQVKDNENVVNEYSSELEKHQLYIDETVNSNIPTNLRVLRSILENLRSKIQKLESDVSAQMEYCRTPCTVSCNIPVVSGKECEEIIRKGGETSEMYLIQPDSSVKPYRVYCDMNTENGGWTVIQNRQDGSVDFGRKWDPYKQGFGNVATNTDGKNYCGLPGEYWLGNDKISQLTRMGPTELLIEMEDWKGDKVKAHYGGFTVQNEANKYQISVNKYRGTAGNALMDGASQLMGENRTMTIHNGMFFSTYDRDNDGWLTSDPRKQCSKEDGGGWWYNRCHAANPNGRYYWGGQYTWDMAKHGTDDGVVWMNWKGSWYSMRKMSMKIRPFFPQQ
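assay system = human clot-derived fibrin DD(E) complex | quantity = Fibrin-DD(E) at 2 µM final | timing = 10 min preincubation, 3 h with tracer, room temperature | signal = fluorescence polarization | measure = percent inhibition | benchmarks = high control wells with 10 µM unlabelled Aha-Tn7 peptide (full inhibition) | replicates = singlicate testing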
DDE Tn6 FP inh – DD(E)-Tn6 binding inhibition, primary FP screen | inhibition, % at 8.3 µM | AID 720509 | P02675 | actives 0.21% (n = 370,000) | Fibrin DD(E) TRITC-Tn6 fluorescence polarization displacement;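 active = inhibition above a per-campaign cutoff: mean of compounds within control limits plus 3 SD, cut at about 15% in these data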
Keap1 Nrf2 FP – disrupts human Keap1 binding to Nrf2 peptide | Q14145 | Keap1 Kelch-Nrf2 peptide fluorescence polarization, 1536-well | inhibition, % at 9.4 µM | actives 0.15% (n = 340,000) | AID 504523; in the data active = inhibition above about 12%;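 also: human Keap1 Kelch domain with fluorescein labeled Nrf2 9mer peptide probe; higher means more block of Keap1 binding to Nrf2 peptide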
RTF Ca sens inh – cardiac RTF calcium desensitization; P19429+P45379; IANBD-labeled cardiac RTF, Ca2+ fluorescence; inhibition, % at 7.15 µM; actives 0.12% (n = 340,000); AID 493244;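 active = inhibition above the mean inhibition of all tested compounds plus 3 SD, cut at about 17% in these data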;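 also: assay run at fixed EC70 calcium of 1.6 mM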
cardiac RTF act – increases calcium sensitivity of human cardiac regulated thin filaments; IANBD-labeled TnC RTF fluorescence at EC20 calcium; 0% EC20 calcium, 100% full calcium; actives 0.24% (n = 340,000); activation, % at 7.2 µM; AID 493008;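 active = activation above the mean over all tested compounds plus 3 SD, cut at about 30% in these data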;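 also: rise in fluorescence read as greater calcium sensitivity of cardiac thin filaments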
C-LANA FP – inhibitors of KSHV LANA C-terminal domain DNA binding. MBP-C-LANA/FAM-LBS DNA binding, fluorescence polarization. inhibition, % at 9 µM. AID 504423. actives 0.078% (n = 340,000);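 active = highest replicate inhibition at or above 60% at 9 µM, even if other replicates fall short; inactive = all replicates below 60% inhibition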
RTF inh confirm – confirmation of inhibitors of cardiac thin filament calcium sensitivity; shares compounds with RTF Ca sens inh; reconstituted cardiac thin filaments, calcium sensitivity fluorescence; inhibition, % at 7.15 µM; actives 8% (n = 360); in the data active = inhibition above about 18%
Large screens that a line does not name were inactive (follow-up assays come after a bar, where shown).

Cc1ccc(-n2c(SCC(=O)Nc3ccc4c(c3)OCCO4)nnc2-c2ccco2)cc1	RTF Ca sens inh 17 | RTF inh confirm inactive
CCCCCCC1CC(/C(C)=N\NC(N)=O)OC1=O (centres undefined)	none
Cc1c(Cl)c([N+](=O)[O-])nn1CC(=O)NC(C)c1ccccc1 (centres undefined)	none
O=C(Nc1nnc(-c2ccccc2)o1)Nc1ccc(F)cc1F	RTF Ca sens inh 17 | RTF inh confirm inactive
Cc1ccc(NC(=O)CSc2nnc3n2CCCCC3)cc1	RTF Ca sens inh 21.6 | RTF inh confirm inactive
COCCn1nnnc1C(c1cc2ccc(C)cc2[nH]c1=O)N(Cc1ccco1)Cc1cccs1 (centres undefined)	RTF Ca sens inh 17 | RTF inh confirm inactive
CC(C)S(=O)(=O)c1nsc2nc(=O)c(/C=C3\C=Nc4ccccc43)c(N)n12	none
CCCC1CCC2(CCCN2CCOC(=O)Nc2ccccc2C)CC1 (centres undefined)	none (no result: Keap1 Nrf2 FP, RTF Ca sens inh, cardiac RTF act, C-LANA FP)
Fc1ccccc1CSc1ccc(-c2ccco2)nn1	RTF Ca sens inh 19 | RTF inh confirm inactive
OC(CNCc1ccccc1)(c1ccccc1)c1ccccc1	none
CC(C)(C)C1CCc2c(C(=O)NNC(=O)CCCC(=O)O)csc2C1 (centres undefined)	RTF Ca sens inh 17 | RTF inh confirm inactive
Cc1cccc(NC(=O)CN2CCCCCC2)c1	none
CC(C)CNc1cccc2c1S(=O)(=O)N(Cc1cn(Cc3cccc(F)c3)nn1)Cc1ccccc1O2	none (no result: Keap1 Nrf2 FP, RTF Ca sens inh, cardiac RTF act, C-LANA FP)
COc1cc(/C=C2\SC(=Nc3ccccc3)N(CCc3c[nH]c4ccccc34)C2=O)ccc1OC(C)C(=O)O (centres undefined)	RTF Ca sens inh 35 | RTF inh confirm inactive
Cc1cc(C)n2c(SCC(=O)Nc3cc(C)on3)nnc2n1	RTF Ca sens inh 18 | RTF inh confirm inactive
COc1ccc(/C=C/C(=O)OCC(=O)c2ccc3c(c2)NC(=O)CO3)cc1	none
O=C1NC(=S)S/C1=C\C=C\c1ccc([N+](=O)[O-])o1	RTF Ca sens inh 31 | RTF inh confirm 20
CCN(CC)S(=O)(=O)c1cc(NS(=O)(=O)c2cccc(Cl)c2Cl)ccc1C	RTF Ca sens inh 47 | RTF inh confirm inactive
CC1(C(=O)O)CCCN1C(=O)c1cccc(OC(F)(F)F)c1 (centres undefined)	none (no result: Keap1 Nrf2 FP, RTF Ca sens inh, cardiac RTF act, C-LANA FP)
O=C(NCCCN1CCN(Cc2ccccc2)CC1)C1CCN(S(=O)(=O)N2CCC3(CC2)OCCO3)CC1	RTF Ca sens inh 18 | RTF inh confirm inactive
O=C(C1CCCCN1S(=O)(=O)c1ccccc1[N+](=O)[O-])N1CCOCC1 (centres undefined)	RTF Ca sens inh 18 | RTF inh confirm inactive
CCCOC(=O)c1ccc(NC(=O)c2c(Cl)ccc(Cl)c2OC)cc1	RTF Ca sens inh 21 | RTF inh confirm inactive
O=C(Nc1ccc(N2CCOCC2)c(Cl)c1)c1ccccc1Cl	RTF Ca sens inh 50 | RTF inh confirm inactive
Cc1ccc(N=Cc2nc(-c3ccc(C)cc3)oc2O)cc1	none
CC(OP(=O)(O)C(NC(=O)[C@H](Cc1ccc(O)cc1)NC(=O)OC(C)(C)C)C(C)C)C(=O)O (some centres undefined)	none (no result: Keap1 Nrf2 FP, RTF Ca sens inh, cardiac RTF act, C-LANA FP)
CN1CCN(/N=C/c2ccc(Br)cc2)CC1	RTF Ca sens inh 20.1 | RTF inh confirm inactive
C[C@@H]1CCN(C2CC2)S(=O)(=O)c2ccc(N3CCC[C@@H]3CO)cc2O1	none (no result: Keap1 Nrf2 FP, RTF Ca sens inh, cardiac RTF act, C-LANA FP)
CCCC(C)NC1=NCCCCC1 (centres undefined)	RTF Ca sens inh 18 | RTF inh confirm inactive
O=C(N/N=C/c1ccc(Br)s1)c1cccc([N+](=O)[O-])c1	RTF Ca sens inh 18 | RTF inh confirm inactive
COCCN(C(=O)COC(=O)c1cc2c(s1)CCC2)c1c(N)n(Cc2ccccc2)c(=O)[nH]c1=O	RTF Ca sens inh 20 | RTF inh confirm inactive
CCN(CC)CCCN1C(=O)C2=C(C1=O)C1N(C)c3ccccc3[C@@]13C[C@@H](CO)N(C(=O)CCC(=O)OC)C3=N2 (some centres undefined)	none (no result: Keap1 Nrf2 FP, RTF Ca sens inh, cardiac RTF act, C-LANA FP)
